Square brackets hold non-standard residues; d marks the D form. Peptide text beside a SMILES is read from it. dPhe(4-Cl) = N[C@H](Cc1ccc(Cl)cc1)C(=O)O; d2Nal = N[C@H](Cc1ccc2ccccc2c1)C(=O)O
How the values were obtained:
Assay type in all cases: functional
Rattus norvegicus [1] = species on record: Rattus norvegicus; test: Percent anti-ovulatory activity in Sprague-Dawley rats against percent of 8 rats that did not ovulate at dose 50 microg
Summary of the method: (§1)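 Antiovulatory activity was tested in Sprague-Dawley rats using the standard rat antiovulatory assay. Analogues were given in a 40% propylene glycol-saline vehicle at the stated microgram dose. The value is the percentage of the (n) rats in each group in which ovulation was blocked.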

Rattus norvegicus [2] = species on record: Rattus norvegicus; test: Percent anti-ovulatory activity in Sprague-Dawley rats against percent of 13 rats that did not ovulate at dose 0.5 microg; summary of the method: as §1
Rattus norvegicus [3] = species on record: Rattus norvegicus; test: Percent anti-ovulatory activity in Sprague-Dawley rats against percent of 7 rats that did not ovulate at dose 3 microg; summary of the method: as §1
Rattus norvegicus [4] = species on record: Rattus norvegicus; test: Percent anti-ovulatory activity in Sprague-Dawley rats against percent of 9 rats that did not ovulate at dose 1 microg; summary of the method: as §1
Rattus norvegicus [5] = species on record: Rattus norvegicus; test: Percent anti-ovulatory activity in Sprague-Dawley rats against percent of 10 rats that did not ovulate at dose 0.5 microg; summary of the method: as §1
Rattus norvegicus [6] = species on record: Rattus norvegicus; test: Percent anti-ovulatory activity in Sprague-Dawley rats against percent of 8 rats that did not ovulate at dose 3 microg; summary of the method: as §1
Rattus norvegicus [7] = species on record: Rattus norvegicus; test: Percent anti-ovulatory activity in Sprague-Dawley rats against percent of 10 rats that did not ovulate at dose 3 ug; summary of the method: as §1
Rattus norvegicus [8] = species on record: Rattus norvegicus; test: Percent anti-ovulatory activity in Sprague-Dawley rats against percent of 13 rats that did not ovulate at dose 7.5 microg; summary of the method: as §1
Rattus norvegicus [9] = species on record: Rattus norvegicus; test: Percent anti-ovulatory activity in Sprague-Dawley rats against percent of 10 rats that did not ovulate at dose 1 ug; summary of the method: as §1
Rattus norvegicus [10] = species on record: Rattus norvegicus; test: Percent anti-ovulatory activity in Sprague-Dawley rats against percent of 11 rats that did not ovulate at dose 3 microg; summary of the method: as §1
Rattus norvegicus [11] = species on record: Rattus norvegicus; test: Percent anti-ovulatory activity in Sprague-Dawley rats against percent of 5 rats that did not ovulate at dose 1 microg; summary of the method: as §1
Rattus norvegicus [12] = species on record: Rattus norvegicus; test: Percent anti-ovulatory activity in Sprague-Dawley rats against percent of 10 rats that did not ovulate at dose 50 microg; summary of the method: as §1
Rattus norvegicus [13] = species on record: Rattus norvegicus; test: Percent anti-ovulatory activity in Sprague-Dawley rats against percent of 8 rats that did not ovulate at dose 1 microg; summary of the method: as §1
Rattus norvegicus [14] = species on record: Rattus norvegicus; test: Percent anti-ovulatory activity in Sprague-Dawley rats against percent of 9 rats that did not ovulate at dose 3 microg; summary of the method: as §1
Rattus norvegicus [15] = species on record: Rattus norvegicus; test: Percent anti-ovulatory activity in Sprague-Dawley rats against percent of 10 rats that did not ovulate at dose 3 microg; summary of the method: as §1
Rattus norvegicus [16] = species on record: Rattus norvegicus; test: Percent anti-ovulatory activity in Sprague-Dawley rats against percent of 11 rats that did not ovulate at dose 1 microg; summary of the method: as §1
Rattus norvegicus [17] = species on record: Rattus norvegicus; test: Percent anti-ovulatory activity in Sprague-Dawley rats against percent of 12 rats that did not ovulate at dose 3 microg; summary of the method: as §1
Rattus norvegicus [18] = species on record: Rattus norvegicus; test: Percent anti-ovulatory activity in Sprague-Dawley rats against percent of 11 rats that did not ovulate at dose 0.5 ug; summary of the method: as §1
Rattus norvegicus [19] = species on record: Rattus norvegicus; test: Percent anti-ovulatory activity in Sprague-Dawley rats against percent of 13 rats that did not ovulate at dose 1 ug; summary of the method: as §1
Rattus norvegicus [20] = species on record: Rattus norvegicus; test: Percent anti-ovulatory activity in Sprague-Dawley rats against percent of 10 rats that did not ovulate at dose 1 microg; summary of the method: as §1

CC(=O)N[C@H](Cc1ccc2ccccc2c1)C(=O)N[C@@H]1CSSC[C@@H](C(=O)N[C@@H](CCCN=C(N)N)C(=O)N2CCC[C@H]2C(=O)N[C@H](C)C(N)=O)NC(=O)[C@@H](CCCN=C(N)N)NC(=O)[C@H](Cc2ccc(O)cc2)NC(=O)[C@H](CO)NC(=O)[C@@H](Cc2c[nH]c3ccccc23)NC1=O
Activity (Rattus norvegicus [1]): 0%

CC(=O)N[C@H](Cc1ccc2ccccc2c1)C(=O)N[C@H](Cc1ccc(Cl)cc1)C(=O)N[C@H](Cc1c[nH]c2ccccc12)C(=O)N[C@@H](CO)C(=O)N[C@@H](Cc1ccc(O)cc1)C(=O)N[C@H](CCCN=C(N)N)C(=O)N[C@@H](Cc1ccc(O)cc1)C(=O)N[C@@H](CCCN=C(N)N)C(=O)N1CCC[C@H]1C(=O)N[C@H](C)C(N)=O
Activity (Rattus norvegicus [2]): 31% | Activity (Rattus norvegicus [3]): 100% | Activity (Rattus norvegicus [4]): 89%

CC(=O)N[C@H](Cc1ccc2ccccc2c1)C(=O)N[C@H](Cc1ccc(Cl)cc1)C(=O)N[C@H](Cc1c[nH]c2ccccc12)C(=O)N[C@H]1CSSC[C@@H](C(=O)N[C@@H](CCCN=C(N)N)C(=O)N2CCC[C@H]2C(=O)N[C@H](C)C(N)=O)NC(=O)[C@@H](CCCN=C(N)N)NC(=O)[C@H](Cc2ccc(O)cc2)NC1=O
Activity (Rattus norvegicus [1]): 0%

CC(=O)N[C@H](Cc1ccc2ccccc2c1)C(=O)N[C@H](Cc1ccc2ccccc2c1)C(=O)N[C@H](Cc1c[nH]c2ccccc12)C(=O)N[C@@H](CO)C(=O)N[C@@H](Cc1ccc(O)cc1)C(=O)N[C@H](CCCN=C(N)N)C(=O)N[C@@H](Cc1ccc(O)cc1)C(=O)N[C@@H](CCCN=C(N)N)C(=O)N1CCC[C@H]1C(=O)N[C@H](C)C(N)=O
Activity (Rattus norvegicus [4]): 11%

CC(=O)N[C@H](Cc1ccc2ccccc2c1)C(=O)N[C@H](Cc1ccc(Cl)cc1)C(=O)N[C@H](Cc1c[nH]c2ccccc12)C(=O)N[C@@H](CO)C(=O)N[C@@H](Cc1ccc(O)cc1)C(=O)N[C@H](CCCN=C(N)N)C(=O)N[C@@H](Cc1c[nH]c2ccccc12)C(=O)N[C@@H](CCCN=C(N)N)C(=O)N1CCC[C@H]1C(=O)N[C@H](C)C(N)=O
Activity (Rattus norvegicus [5]): 10% | Activity (Rattus norvegicus [6]): 85%

CC(=O)N[C@H](Cc1ccc2ccccc2c1)C(=O)N[C@H](Cc1ccc(Cl)cc1)C(=O)N[C@H](Cc1c[nH]c2ccccc12)C(=O)N[C@@H](CO)C(=O)N[C@@H](Cc1ccc(O)cc1)C(=O)N[C@H](CCCN=C(N)N)C(=O)N[C@H](C(=O)N[C@@H](CCCN=C(N)N)C(=O)N1CCC[C@H]1C(=O)N[C@H](C)C(N)=O)[C@@H](C)O
Activity (Rattus norvegicus [7]): 20%

CC(=O)N[C@H](Cc1ccc2ccccc2c1)C(=O)N[C@H](Cc1ccc(Cl)cc1)C(=O)N[C@H](Cc1c[nH]c2ccccc12)C(=O)N[C@@H](CO)C(=O)N[C@@H](Cc1ccc(O)cc1)C(=O)N[C@H](CCCN=C(N)N)C(=O)N[C@@H](CCCCN)C(=O)N[C@@H](CCCN=C(N)N)C(=O)N1CCC[C@H]1C(=O)N[C@H](C)C(N)=O
Activity (Rattus norvegicus [8]): 0%

CC(=O)N[C@H](Cc1ccc2ccccc2c1)C(=O)N[C@H](Cc1ccc(Cl)cc1)C(=O)N[C@H](Cc1c[nH]c2ccccc12)C(=O)N[C@@H](CO)C(=O)N[C@@H](Cc1ccc(O)cc1)C(=O)N[C@H](CCCN=C(N)N)C(=O)N[C@@H](Cc1ccc(C)cc1)C(=O)N[C@@H](CCCN=C(N)N)C(=O)N1CCC[C@H]1C(=O)N[C@H](C)C(N)=O
Activity (Rattus norvegicus [4]): 22%

CC(=O)N[C@H](Cc1ccc2ccccc2c1)C(=O)N[C@H](Cc1ccc(Cl)cc1)C(=O)N[C@H](Cc1c[nH]c2ccccc12)C(=O)N[C@@H](CO)C(=O)N[C@@H](Cc1ccc(O)cc1)C(=O)N[C@H](CCCN=C(N)N)C(=O)N[C@@H](Cc1ccc(F)cc1)C(=O)N[C@@H](CCCN=C(N)N)C(=O)N1CCC[C@H]1C(=O)N[C@H](C)C(N)=O
Activity (Rattus norvegicus [9]): 0% | Activity (Rattus norvegicus [6]): 75%

CC(=O)N[C@H](Cc1ccc2ccccc2c1)C(=O)N[C@H](Cc1ccc(Cl)cc1)C(=O)N[C@H](Cc1c[nH]c2ccccc12)C(=O)N[C@@H](CO)C(=O)N[C@@H](Cc1ccc(O)cc1)C(=O)N[C@H](CCCN=C(N)N)C(=O)N[C@@H](Cc1c(F)c(F)c(F)c(F)c1F)C(=O)N[C@@H](CCCN=C(N)N)C(=O)N1CCC[C@H]1C(=O)N[C@H](C)C(N)=O
Activity (Rattus norvegicus [10]): 100% | Activity (Rattus norvegicus [11]): 20%

CC(=O)N[C@H](Cc1ccc2ccccc2c1)C(=O)N[C@H](Cc1ccc(Cl)cc1)C(=O)N[C@@H]1CSSC[C@@H](C(=O)N[C@@H](CCCN=C(N)N)C(=O)N2CCC[C@H]2C(=O)N[C@H](C)C(N)=O)NC(=O)[C@@H](CCCN=C(N)N)NC(=O)[C@H](Cc2ccc(O)cc2)NC(=O)[C@H](CO)NC1=O
Activity (Rattus norvegicus [12]): 0%

CC(=O)N[C@H](Cc1ccc2ccccc2c1)C(=O)N[C@H](Cc1ccc(Cl)cc1)C(=O)N[C@H](Cc1c[nH]c2ccccc12)C(=O)N[C@@H](CO)C(=O)N[C@@H](Cc1ccc(O)cc1)C(=O)N[C@H](CCCN=C(N)N)C(=O)N(C)[C@@H](Cc1ccccc1)C(=O)N[C@@H](CCCN=C(N)N)C(=O)N1CCC[C@H]1C(=O)N[C@H](C)C(N)=O
Activity (Rattus norvegicus [13]): 13% | Activity (Rattus norvegicus [14]): 11%

CC(=O)N[C@H](Cc1ccc2ccccc2c1)C(=O)N[C@H](Cc1ccc(Cl)cc1)C(=O)N[C@H](Cc1c[nH]c2ccccc12)C(=O)N[C@@H](CO)C(=O)N[C@@H](Cc1ccc(O)cc1)C(=O)N[C@H](CCCN=C(N)N)C(=O)N[C@@H](Cc1ccc2ccccc2c1)C(=O)N[C@@H](CCCN=C(N)N)C(=O)N1CCC[C@H]1C(=O)N[C@H](C)C(N)=O
Activity (Rattus norvegicus [5]): 0% | Activity (Rattus norvegicus [15]): 100%

CC(=O)N[C@H](Cc1ccc2ccccc2c1)C(=O)N[C@H](Cc1ccc(Cl)cc1)C(=O)N[C@H](Cc1c[nH]c2ccccc12)C(=O)N[C@@H](CO)C(=O)N[C@@H](Cc1ccc(O)cc1)C(=O)N[C@H](CCCN=C(N)N)C(=O)N[C@@H](Cc1ccc(Cl)cc1)C(=O)N[C@@H](CCCN=C(N)N)C(=O)N1CCC[C@H]1C(=O)N[C@H](C)C(N)=O
Activity (Rattus norvegicus [16]): 9% | Activity (Rattus norvegicus [17]): 100%

CC(=O)N[C@H](Cc1ccc2ccccc2c1)C(=O)N[C@H](Cc1ccc(Cl)cc1)C(=O)N[C@H](Cc1c[nH]c2ccccc12)C(=O)N[C@@H](CO)C(=O)N[C@H]1CSSC[C@@H](C(=O)N[C@@H](CCCN=C(N)N)C(=O)N2CCC[C@H]2C(=O)N[C@H](C)C(N)=O)NC(=O)[C@@H](CCCN=C(N)N)NC1=O
Activity (Rattus norvegicus [1]): 0%

CC(=O)N[C@H](Cc1ccc2ccccc2c1)C(=O)N[C@H](Cc1ccc2ccccc2c1)C(=O)N[C@H](Cc1c[nH]c2ccccc12)C(=O)N[C@@H](CO)C(=O)N[C@@H](Cc1ccc(O)cc1)C(=O)N[C@H](CCCN=C(N)N)C(=O)N[C@@H](CC(C)C)C(=O)N[C@@H](CCCN=C(N)N)C(=O)N1CCC[C@H]1C(=O)N[C@H](C)C(N)=O
Activity (Rattus norvegicus [16]): 0%

CC(=O)N[C@H](Cc1ccc2ccccc2c1)C(=O)N[C@H](Cc1ccc(Cl)cc1)C(=O)N[C@H](Cc1c[nH]c2ccccc12)C(=O)N[C@@H](CO)C(=O)N[C@@H](Cc1ccc(O)cc1)C(=O)N[C@H](CCCN=C(N)N)C(=O)N[C@@H](Cc1ccccc1)C(=O)N[C@@H](CCCN=C(N)N)C(=O)N1CCC[C@H]1C(=O)N[C@H](C)C(N)=O (Ac-[d2Nal][dPhe(4-Cl)][dW]SY[dR]FRP[dA]-NH2)
Activity (Rattus norvegicus [18]): 64%

CC(=O)N[C@H](Cc1ccc2ccccc2c1)C(=O)N[C@H](Cc1ccc(Cl)cc1)C(=O)N[C@H](Cc1c[nH]c2ccccc12)C(=O)N[C@@H](CO)C(=O)N[C@@H](Cc1ccc(O)cc1)C(=O)N[C@H](CCCN=C(N)N)C(=O)N[C@@H](CC(C)C)C(=O)N[C@@H](CCCN=C(N)N)C(=O)N1CCC[C@H]1C(=O)N[C@H](C)C(N)=O (Ac-[d2Nal][dPhe(4-Cl)][dW]SY[dR]LRP[dA]-NH2)
Activity (Rattus norvegicus [19]): 77% | Activity (Rattus norvegicus [14]): 100%

CC(=O)N[C@H](Cc1ccc(Cl)cc1)C(=O)N[C@H](Cc1ccc(Cl)cc1)C(=O)N[C@H](Cc1c[nH]c2ccccc12)C(=O)N[C@@H](CO)C(=O)N[C@@H](Cc1ccc(O)cc1)C(=O)N[C@H](CCCN=C(N)N)C(=O)N[C@@H](Cc1ccccc1)C(=O)N[C@@H](CCCN=C(N)N)C(=O)N1CCC[C@H]1C(=O)N[C@H](C)C(N)=O (Ac-[dPhe(4-Cl)][dPhe(4-Cl)][dW]SY[dR]FRP[dA]-NH2)
Activity (Rattus norvegicus [20]): 20%

Source: ChEMBL document CHEMBL1122906, “Improved antagonists of luteinizing hormone-releasing hormone modified in position 7” (1985)
